Rows were chosen to be rich in hits. Some 1.8% of all compounds tested hit in one or more screens of this group.
PTPN22 act: activators of human LYP (PTPN22) phosphatase; Q9Y2R2; recombinant LYP, DiFMUP fluorescence; 0 = plate median, 100 = signal doubled; AID 697; activation, % at 2 µM; actives 0.11% (n = 96,000);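 active = activation at 2 µM above a set limit, the mean plus 5 SD, cut at about 37% in these data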
Target sequence (Q9Y2R2 whole entry, looked up): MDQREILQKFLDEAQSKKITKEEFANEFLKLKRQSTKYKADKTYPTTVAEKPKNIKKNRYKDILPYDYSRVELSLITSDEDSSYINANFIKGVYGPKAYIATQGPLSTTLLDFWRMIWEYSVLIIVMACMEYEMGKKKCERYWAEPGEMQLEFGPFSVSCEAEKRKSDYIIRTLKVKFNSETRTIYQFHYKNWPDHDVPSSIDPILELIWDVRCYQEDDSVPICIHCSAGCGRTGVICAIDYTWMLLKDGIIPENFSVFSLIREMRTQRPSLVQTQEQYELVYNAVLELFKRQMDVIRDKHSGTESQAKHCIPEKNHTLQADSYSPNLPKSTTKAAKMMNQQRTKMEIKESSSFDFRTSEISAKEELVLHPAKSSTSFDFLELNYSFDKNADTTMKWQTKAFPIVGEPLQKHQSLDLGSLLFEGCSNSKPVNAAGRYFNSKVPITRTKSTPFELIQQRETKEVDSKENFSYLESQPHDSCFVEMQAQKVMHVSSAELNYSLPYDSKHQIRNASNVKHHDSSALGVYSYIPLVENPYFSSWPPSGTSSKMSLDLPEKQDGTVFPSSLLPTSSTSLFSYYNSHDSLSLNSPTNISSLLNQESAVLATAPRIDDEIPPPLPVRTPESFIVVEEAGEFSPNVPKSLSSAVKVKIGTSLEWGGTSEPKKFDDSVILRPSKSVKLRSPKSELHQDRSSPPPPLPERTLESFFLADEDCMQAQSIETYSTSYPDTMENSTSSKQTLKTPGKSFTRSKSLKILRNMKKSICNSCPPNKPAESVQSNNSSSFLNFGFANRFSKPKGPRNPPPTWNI
PTPN22 inh 2: inhibitors of human LYP (PTPN22) phosphatase; Q9Y2R2; recombinant LYP catalytic domain, DiFMUP fluorescence; inhibition, % at 2 µM; actives 0.21% (n = 96,000);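 active = inhibition at 2 µM at or above a set limit, the screen mean plus 3 SD, cut at about 24% in these data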;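 also: 0% = DMSO with enzyme and 100% = enzyme fully blocked by orthovanadate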
Rev-RRE block: inhibitors of HIV-1 Rev-RRE RNA interaction | P05866 | Rev peptide-RRE RNA binding, FRET | inhibition, % at 8 µM | actives 0.79% (n = 97,000) | AID 704;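 active = inhibition above the screen-wide mean plus 3 SD, cut at about 35% in these data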;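 also: 0% = median DMSO wells and 100% = median Neomycin B control wells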
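Assay system: Rev peptide and RRE RNA, both fluorescently labelled; times: 5 min preincubation and 15 min binding, 25 °C; detection: FRET, ex 480 nm, em 540 and 671 nm; read-out basis: % inhibition from 671/540 nm acceptor-to-donor ratio, scaled between controls; benchmarks: DMSO low control, neomycin B high control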
PTK2B oligo ant: Pyk2 (human) oligomerization antagonism | Q14289 | Q293 cells, Pyk2 FERM NanoBiT luminescence; stronger effect = lower value | z-score (the deposit names both 25 µM and 10 µM) | actives 0.83% (n = 99,000);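 active = Z-score of -3 or lower, scaled per plate to the spread of control and sample wells; inactive = z-score above -3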;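 also: negative z-score means lost luminescence so less FERM oligomerization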
* = called active by the depositor; · = not tested or not shown; [ ] = another dose, or the depositor's remark.

SMILES	PTPN22 act	PTPN22 inh 2	Rev-RRE block	PTK2B oligo ant
Cc1ccc(S(=O)(=O)N2CCCN(c3nc4cc(C)ccc4cc3C#N)CC2)cc1	-1.9	2.3	36.9*	0.04
CCNC(=S)NNC(=O)c1cccn(Cc2ccc(Cl)cc2)c1=O	-41.0	42.4*	-1.4	0.37
CCN(CC)c1ccc(-c2nn3c(-c4ccccc4OC)nnc3s2)cc1	-1.3	-0.1	1.2	-4*
COc1cccc(C(c2nnnn2Cc2ccco2)N2CCN(c3cccc(C)c3C)CC2)c1OC (configuration not stated)	-5.7	5.1	6.8	-3.88*
Cc1ccc(OCC(=O)N2CCC(N3CCCCCC3)CC2)cc1	-2.6	-0.8	7.6	0.91
Cc1cccc(/C=N\NC(=O)c2sccc2-n2cccc2)c1	3.7	-0.4	-3.9	-0.01
CC1(C)c2ssc(=S)c2-c2ccccc2N1C(=O)CSC1=NCCS1	-12.5	13.9	0.1	-1.04
CCc1nnc(NC(=O)OCc2ccccc2)s1	3.0	-6.0	3.7	0.88
CN1/C(=C/C=C(/C#N)C(N)=O)C(C)(C)c2ccccc21	-3.1	6.3	47.2*	-0.88
O=S(=O)(c1ccc(Oc2ccc(Br)cc2)cc1)N1CCOCC1	-4.2	1.4	8.0	-0.29
Cc1cccc(C)c1OCC(O)CN1CCC(CN2C(=O)c3cccc4cccc(c34)C2=O)CC1 (configuration not stated)	-8.8	7.3	1.5	0.31
O=[N+]([O-])c1ccccc1N/N=C/c1c[nH]c2ccccc12	-12.6	16.1	3.1	-1.92
Cc1ccccc1Nc1nc(N)nc(CSc2nc3ccccc3c(=O)n2C)n1	-5.8	6.7	11.6	-3.11*
Cc1nnc(C)n1N1C(=O)c2cccc3cccc(c23)C1=O	15.2	-16.4	10.1	1.66
COC(=O)C1=C(C)N(C)C(C)=C(C(=O)OC)C1c1ccc(F)c(Br)c1	1.5	-1.6	6.1	-3.2*
CCOC(=O)CN1C(=O)Nc2ccc(Br)cc2C1c1ccccc1 (configuration not stated)	-7.5	9.0	5.1	-1.59
Cc1cccc2cc(C#N)c(SCC(=O)N3CC(=O)Nc4ccccc43)nc12	3.6	-4.2	19.9	-3.08*
Cc1cccc(-c2noc(-c3cc4ccccc4oc3=O)n2)c1	-8.2	10.9	2.1	-0.47
O=C(c1cccs1)c1no[n+]([O-])c1C(=O)c1cccs1	-91.3	91.5*	1.7	-0.31
CCn1c(-c2cc3c(C(F)(F)F)nn(C)c3s2)n[nH]c1=S	-3.3	5.6	7.4	0.73
CCN(C(=O)c1cnc(N2CCN(c3ncccn3)CC2)c2ccccc12)c1cccc(Cl)c1	-4.0	0.9	0.2	-3.3*
OCCCc1nc2n(n1)C(c1ccccc1Cl)C=C(c1cccs1)N2 (configuration not stated)	-6.3	9.8	92.4*[fluorescence artefact?]	0.18
O=C(c1cc(C2CC2)nc2ccccc12)N1N=C(C(F)F)CC1(O)C(F)F (configuration not stated)	7.3	-7.9	7.0	-0.21
O=C(NC(=S)N(Cc1ccccc1)Cc1ccccc1)c1ccccc1F	-4.9	7.0	4.9	-0.9
Cc1cc(C)cc(-n2nnc(C(=O)NCc3ccccc3Cl)c2N)c1	3.6	-3.5	1.8	-0.85
SMILES	PTPN22 act	PTPN22 inh 2	Rev-RRE block	PTK2B oligo ant
COc1ccc(NC(=O)CSc2ccc3c4c(cccc24)C(=O)c2ccccc2-3)cc1	-22.0	25.5*	125.3*[fluorescence artefact?]	-2.02
CCOc1ccc2[nH]c(=O)c(CN(Cc3nnnn3Cc3ccco3)C3CCCCC3)cc2c1	-12.0	10.0	60.1*	0.48
NS(=O)(=O)c1ccc(CCNC(=O)c2ccccc2F)cc1	-8.7	5.8	14.4	0.74
C=CCOC(=O)C1=C(C)NC(SCC)=C(C#N)C1c1ccc(Cl)cc1 (configuration not stated)	5.3	-3.1	21.6	-3.19*
O=C(COC(=O)c1n[nH]c2ccccc12)NC(=O)NC1CCCCC1	28.5	-32.6	14.0	-2.22
COc1ccc(CC(=O)Nc2cccc(-c3nnc(-c4ccccc4)o3)c2)cc1OC	1.0	-5.3	1.1	-3.63*
COC(=O)c1cc(COc2ccc3c(c2)oc(=O)c2ccccc23)c(C)o1	3.0	-5.9	0.3	0.59
Cc1[nH]c2ccccc2c1/C=N/Nc1ccc([N+](=O)[O-])cc1S(=O)(=O)Nc1ccc(Cl)cc1	0.0	-1.4	40.5*	-3.36*
Cc1ccc2nc(NC(=O)c3cccc(-c4cc5ccccc5oc4=O)c3)sc2c1	-22.4	26.3*	3.1	·
O=C(CSc1nnc(-c2ccccc2O)o1)Oc1ccc(OCc2ccccc2)cc1	15.2	-17.1	2.7	-0.07
Cc1cc(C)cc(N(CC(=O)N2CCn3c2nc2ccccc23)S(=O)(=O)c2c(C)noc2C)c1	-10.0	6.5	7.3	·
O=C(NCC1(c2ccccc2)CCCC1)c1cccc(Br)c1	-13.6	16.5	9.1	-1.36
COc1ccc2nc(SCc3cnc(C)nc3N)[nH]c2c1	-57.1	57.9*	6.8	0.46
COc1ccc2c(CC(=O)Nc3c(C)n(C)n(-c4ccccc4)c3=O)coc2c1	-1.0	-1.5	0.7	0.03
COc1ccc(C2C(C(C)=O)=C(C)N=c3s/c(=C/c4ccc5c(c4)OCO5)c(=O)n32)cc1 (configuration not stated)	-5.5	8.9	43.6*	·
O=C(CCSc1ccc(Cl)cc1)NC12CC3CC(CC(C3)C1)C2	-0.9	0.7	16.5	-0.16
C=CCNC(=O)C1(c2ccccc2)CC1(Cl)Cl (configuration not stated)	·	·	·	0.92
CN1C(=O)C2(C(C#N)=C(N)Oc3n[nH]c(-c4ccc(Cl)cc4)c32)c2ccccc21 (configuration not stated)	4.1	-5.6	9.6	-3.05*
CN1CCN(c2ccc(S(=O)(=O)N3CCCCC3)cn2)CC1	-9.9	7.2	4.4	-3.89*
Clc1ccc(C(c2nnnn2C2CCCC2)N2CCN(c3nc4ccccc4s3)CC2)cc1 (configuration not stated)	-4.7	5.2	4.8	-3.29*
NC1=CC(=O)c2cccc3cccc1c23	2.0	-3.6	56.4*	·
Nc1cc2c([N+](=O)[O-])cccc2o1	4.2	-4.4	50.6*	-0.01
O=C1c2cccc3c([N+](=O)[O-])ccc(c23)C(=O)N1c1ccccn1	-12.1	14.2	17.0	0.03
CC1=C(C)C(=O)N(c2ccccn2)C1=O	8.1	-9.3	5.6	0.56
O=C(CCC1CCCCC1)N1CCN(Cc2ccc3c(c2)OCO3)CC1	3.6	-4.3	10.6	-0.49
CCCn1c(SCC(=O)N2CCN(S(=O)(=O)c3ccc(Cl)cc3)CC2)n[nH]c1=O	-1.2	-1.4	0.1	-0.25
Cc1ccc2[nH]c3c(c2c1)CN(C(=O)CN1CCN(Cc2ccc4c(c2)OCO4)CC1)CC3	-0.8	-1.3	3.7	-0.1
C=CCNC(=O)c1ccccc1NC(=O)c1ccccc1C	-0.2	-0.2	2.3	0.67
